# Assay results collected from several papers.
# Lines come from different studies, so protocols differ.
# Target: Mitogen-activated protein kinase kinase kinase 19 (MAP3K19, Homo sapiens, UniProt Q56UN5)
# Sequence (Q56UN5 1-1328, as in one of the studies): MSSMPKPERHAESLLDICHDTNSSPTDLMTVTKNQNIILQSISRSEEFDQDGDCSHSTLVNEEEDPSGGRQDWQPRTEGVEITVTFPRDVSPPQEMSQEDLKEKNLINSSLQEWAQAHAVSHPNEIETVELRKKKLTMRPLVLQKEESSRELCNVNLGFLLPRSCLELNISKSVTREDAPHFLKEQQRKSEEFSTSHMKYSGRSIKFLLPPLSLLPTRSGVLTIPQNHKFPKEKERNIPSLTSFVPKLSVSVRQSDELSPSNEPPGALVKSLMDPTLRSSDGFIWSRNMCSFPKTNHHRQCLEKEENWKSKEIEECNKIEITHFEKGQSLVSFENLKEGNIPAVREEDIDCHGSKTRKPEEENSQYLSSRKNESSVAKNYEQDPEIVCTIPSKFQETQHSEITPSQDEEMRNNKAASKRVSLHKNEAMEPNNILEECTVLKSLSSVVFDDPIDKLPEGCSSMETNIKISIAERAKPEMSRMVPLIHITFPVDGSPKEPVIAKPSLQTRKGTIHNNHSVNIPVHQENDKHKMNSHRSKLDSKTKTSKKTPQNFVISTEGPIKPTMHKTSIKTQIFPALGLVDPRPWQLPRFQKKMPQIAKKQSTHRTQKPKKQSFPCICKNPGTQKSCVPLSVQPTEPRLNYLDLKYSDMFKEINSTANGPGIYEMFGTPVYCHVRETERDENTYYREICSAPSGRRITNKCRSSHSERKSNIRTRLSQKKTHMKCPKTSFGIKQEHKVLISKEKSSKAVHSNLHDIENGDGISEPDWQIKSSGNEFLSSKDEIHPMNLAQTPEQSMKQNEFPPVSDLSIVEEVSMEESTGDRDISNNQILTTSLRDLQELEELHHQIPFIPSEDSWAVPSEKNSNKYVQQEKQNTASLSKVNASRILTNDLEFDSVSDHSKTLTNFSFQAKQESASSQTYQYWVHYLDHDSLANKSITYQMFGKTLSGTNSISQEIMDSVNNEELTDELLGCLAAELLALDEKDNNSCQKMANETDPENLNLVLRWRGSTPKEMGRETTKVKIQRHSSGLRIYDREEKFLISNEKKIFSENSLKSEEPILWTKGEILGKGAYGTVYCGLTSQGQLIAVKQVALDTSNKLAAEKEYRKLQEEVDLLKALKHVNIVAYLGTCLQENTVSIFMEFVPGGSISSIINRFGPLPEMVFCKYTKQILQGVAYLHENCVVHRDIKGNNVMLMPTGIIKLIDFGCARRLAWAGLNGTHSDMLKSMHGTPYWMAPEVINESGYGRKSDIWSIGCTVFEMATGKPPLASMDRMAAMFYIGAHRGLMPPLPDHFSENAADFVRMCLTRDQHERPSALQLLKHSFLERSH
Compound,read-out,technique,tested at,remaining binding [%]
CNC(=O)[C@@H]1CC[C@@H](n2c(-c3ccc4cnccc4c3)nc3ccc(C(=O)NCc4cccc(C(N)=O)c4)cc32)C1,binding,competition with immobilised ligand,1 µM,100
CC(=O)C1=C(C)N(c2cccc(C(F)(F)F)c2)C(=O)N[C@@H]1c1ccc(C#N)nc1,cell-free assay,competition with immobilised ligand,1 µM,93
O=C(NCC1CCOCC1)c1n[nH]cc1NC(=O)c1c(F)cccc1F,binding,competition with immobilised ligand,1 µM,52
CCN1CCN(Cc2ccc(C(=O)Nc3ccc(C)c(Oc4ccc5c(c4)CC(=O)N5)c3)cc2C(F)(F)F)CC1,binding,competition with immobilised ligand,1 µM,100
Cc1cc(-n2nc(Cc3cc(F)cc(C(F)(F)F)c3)nc2C)ccc1C(N)=O,cell-free assay,competition with immobilised ligand,1 µM,98
c1cncc(-c2cccc(Nc3nccc(NC4CCCCC4)n3)c2)c1,binding,competition with immobilised ligand,10 µM,18
CO[C@H]1CC[C@H](CNc2ccc(S(=O)(=O)NC(=O)c3ccc(N4CCN(CC5=C(c6ccc(Cl)cc6)CC(C)(C)CC5)CC4)cc3Oc3cnc4[nH]ccc4c3)cc2[N+](=O)[O-])CC1,cell-free assay,competition with immobilised ligand,1 µM,64
COc1ccnn2ncc(-c3ccnc(N(C)C)n3)c12,binding,,1 µM,54
COc1ncc2cc3ccccc3nc2c1C#N,cell-free assay,competition with immobilised ligand,5 µM,81
CCCOc1ccc([C@@H]2[C@@H](C(=O)O)[C@H](c3ccc4c(c3)OCO4)CN2CC(=O)Nc2c(CC)cccc2CC)cc1,cell-free assay,competition with immobilised ligand,1 µM,93
CN(C)c1ncc(F)c(-c2cnn3ncccc23)n1,binding,,1 µM,69
Cc1cnc(Nc2ccc(C(=O)N3CCC(N4CCCC4)CC3)cc2)nc1-c1cc2ccccc2s1,binding,competition with immobilised ligand,1 µM,0
CN(CCCC(F)(F)F)c1nccc(-c2cnn3ncccc23)n1,binding,,1 µM,95
O=C(c1ccc(Nc2ncc(Cl)c(-c3ccc(Cl)s3)n2)cc1)N1CCC(N2CCCC2)CC1,binding,competition with immobilised ligand,1 µM,0
N[C@H]1CCN(c2nccc(-c3cnn4ncccc34)n2)C1,binding,,1 µM,79
O=C(NCCCN1CCOCC1)c1ccc(Nc2nccc(-c3cc4ccccc4s3)n2)cc1,binding,competition with immobilised ligand,1 µM,0.1
COc1ccc2c(c1)O[C@@H](c1ccc(OC)c(OC)c1)C[C@H]2NC(=O)C1(c2ccc3c(c2)OC(F)(F)O3)CC1,cell-free assay,competition with immobilised ligand,1 µM,83
C[C@@H]1CCN(c2nccc(-c3cnn4ncccc34)n2)C1,binding,,1 µM,79
O=C(NCCCC1CCCCC1)c1ccc(CNC(=O)c2cnn(-c3ccccc3)c2C(F)(F)F)cc1,cell-free assay,competition with immobilised ligand,0.1 µM,89
CN(c1nccc(-c2cnn3ncccc23)n1)C1CC1,binding,,1 µM,99
